# Results: publication PMC4969713 (Journal of Alzheimer's Disease, 2016)
# How the values were obtained:
# male BALB/c mice [1] = assay: Novel object recognition, MK-801-induced; assay type: in vivo; conditions: 0.2 mg/kg MK-801; memantine 10 mg/kg; SB-742457 0.2 or 1.0 mg/kg
# Procedure, shortened: (§1)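 All drugs were dissolved in saline and given IP; control animals received saline vehicle. Each group had at least 8 male BALB/c mice. Read-out was novel object recognition index, reported as mean ± SE.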
# 5-HT2C receptor = target: T1, 5-HT2C receptor (Homo sapiens, UniProt P28335); conditions: at 1μM; cited from earlier work
# T1 sequence (P28335 33-458): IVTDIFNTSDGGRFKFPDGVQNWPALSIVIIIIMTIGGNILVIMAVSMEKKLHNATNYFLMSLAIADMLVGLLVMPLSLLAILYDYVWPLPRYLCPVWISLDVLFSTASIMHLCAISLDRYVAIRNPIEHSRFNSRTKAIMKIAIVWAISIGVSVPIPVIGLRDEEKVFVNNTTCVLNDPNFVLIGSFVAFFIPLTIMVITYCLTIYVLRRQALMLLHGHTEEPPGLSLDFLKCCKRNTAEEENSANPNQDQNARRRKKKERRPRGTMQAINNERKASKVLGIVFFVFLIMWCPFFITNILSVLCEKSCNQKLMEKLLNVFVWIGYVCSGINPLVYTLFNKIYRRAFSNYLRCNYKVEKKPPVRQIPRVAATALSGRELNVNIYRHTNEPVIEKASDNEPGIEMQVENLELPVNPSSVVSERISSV
# 5-HT7 receptor [2] = target: T2, 5-HT7 receptor (Homo sapiens, UniProt P34969); conditions: at 1μM; cited from earlier work
# 5-HT1B receptor = conditions: at 1μM; cited from earlier work
# 5-HT2A receptor = 5-HT2A receptor (Homo sapiens, UniProt P28223); conditions: at 1μM; cited from earlier work
# male BALB/c mice [3] = conditions: acute pre-dosing; cited from earlier work
# male BALB/c mice [4] = assay: Passive avoidance, scopolamine-induced amnesia, mice; assay type: in vivo; conditions: highest dose tested, 1 mg/kg
# male BALB/c mice [5] = assay: Novel object recognition, scopolamine-induced; assay type: in vivo; conditions: 1.0 mg/kg scopolamine; memantine 10 mg/kg; SB-742457 0.2 or 1.0 mg/kg
# Procedure, shortened: as §1
# 5-HT2B receptor = 5-HT2B receptor (Homo sapiens, UniProt P41595); conditions: at 1μM; cited from earlier work
# 5-HT7 receptor [6] = target: T2, 5-HT7 receptor; assay: Radioligand binding competition, 5-HT7
# BALB/c mice [7] = assay: Morris water maze, scopolamine-induced amnesia; assay type: in vivo; conditions: IP; AVN-101 0.2 mg/kg; Tacrine 3 mg/kg; donepezil 1 mg/kg; scopolamine 1.5 mg/kg
# Procedure, shortened: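 Scopolamine-induced amnesia model in male BALB/c mice. Read-out was time spent in the quadrant where the escape platform had been during the two preceding training days, reported as mean ± SE.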
# Monkeys (Macaca mulatta) = assay: Q-T interval, monkeys; assay type: in vivo; conditions: 15 mg/kg IV
# femur bone marrow cells = assay: Chromosomal aberrations in femur bone marrow cells; assay type: in vivo, mice; conditions: 20 mg/kg PO single dose, males
# Procedure, shortened: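 Mice 8–12 weeks old, male and female, were dosed orally with test compound or cyclophosphamide 20 mg/kg. Schedule was single dose with kill at 24 h, or qd for 5 days with kill 6 h after the last dose. Colchicine 4 mg/kg was given orally 2.5 h before decapitation. Femur marrow was put into 0.55% KCl at 37°C for 15 min, then spun. Scoring covered 100 metaphases per animal (500 per group), expressed as % aberrant cells.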
# BALB/c mice [8] = assay: Passive avoidance, MK-801-induced amnesia, mice; assay type: in vivo; conditions: IP
# T2 sequence (P34969 whole entry): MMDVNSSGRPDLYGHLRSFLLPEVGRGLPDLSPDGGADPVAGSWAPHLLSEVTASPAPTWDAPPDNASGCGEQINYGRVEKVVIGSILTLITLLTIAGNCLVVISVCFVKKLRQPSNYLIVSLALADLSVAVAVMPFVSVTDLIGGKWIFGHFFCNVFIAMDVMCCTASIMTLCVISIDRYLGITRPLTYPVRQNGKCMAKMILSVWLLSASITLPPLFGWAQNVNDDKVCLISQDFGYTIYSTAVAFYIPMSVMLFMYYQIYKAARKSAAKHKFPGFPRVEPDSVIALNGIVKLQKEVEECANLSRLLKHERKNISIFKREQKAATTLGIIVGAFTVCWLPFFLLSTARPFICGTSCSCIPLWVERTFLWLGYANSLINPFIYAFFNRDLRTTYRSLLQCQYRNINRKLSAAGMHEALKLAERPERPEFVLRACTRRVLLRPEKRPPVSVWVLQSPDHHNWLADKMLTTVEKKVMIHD
# Chain of 5-HT2A receptor (P28223 whole entry): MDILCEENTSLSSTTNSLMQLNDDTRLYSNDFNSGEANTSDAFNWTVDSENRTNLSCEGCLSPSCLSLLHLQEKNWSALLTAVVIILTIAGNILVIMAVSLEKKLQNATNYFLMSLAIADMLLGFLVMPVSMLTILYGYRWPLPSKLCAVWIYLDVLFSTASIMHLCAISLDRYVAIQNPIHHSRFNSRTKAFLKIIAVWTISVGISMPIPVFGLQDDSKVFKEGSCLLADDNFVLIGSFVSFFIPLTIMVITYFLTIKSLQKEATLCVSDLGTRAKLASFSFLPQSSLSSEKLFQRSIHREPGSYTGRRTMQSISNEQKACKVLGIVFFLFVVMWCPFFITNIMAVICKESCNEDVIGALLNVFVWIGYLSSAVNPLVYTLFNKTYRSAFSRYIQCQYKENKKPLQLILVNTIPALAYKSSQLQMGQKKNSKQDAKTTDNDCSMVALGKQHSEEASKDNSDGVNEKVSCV
# Chain of 5-HT2B receptor (P41595 whole entry): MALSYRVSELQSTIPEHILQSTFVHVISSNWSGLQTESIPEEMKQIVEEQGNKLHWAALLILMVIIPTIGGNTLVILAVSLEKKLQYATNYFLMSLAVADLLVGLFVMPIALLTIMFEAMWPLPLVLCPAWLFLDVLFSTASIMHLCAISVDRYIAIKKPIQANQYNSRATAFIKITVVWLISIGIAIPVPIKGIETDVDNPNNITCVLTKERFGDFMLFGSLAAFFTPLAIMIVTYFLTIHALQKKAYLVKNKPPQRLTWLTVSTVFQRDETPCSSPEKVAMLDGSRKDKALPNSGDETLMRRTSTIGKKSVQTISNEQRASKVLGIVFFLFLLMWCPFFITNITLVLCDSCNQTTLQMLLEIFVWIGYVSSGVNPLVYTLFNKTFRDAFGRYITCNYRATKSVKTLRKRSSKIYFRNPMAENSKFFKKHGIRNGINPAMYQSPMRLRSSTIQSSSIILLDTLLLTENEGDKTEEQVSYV
smiles,measurement,setting,value
O=S(=O)(c1ccccc1)c1cnc2c(N3CCNCC3)cccc2c1 [SB-742457],effect on deficit in novel object recognition,male BALB/c mice [1],not statistically effective
same,radioligand displacement,5-HT2C receptor,85%
same,binding inhibition,5-HT7 receptor [2],~25%
same,radioligand displacement,5-HT1B receptor,86%
same,radioligand displacement,5-HT2A receptor,91%
same,"effective dose range, scopolamine-induced amnesia passive avoidance",male BALB/c mice [3],0.5 to 4.5 mg/kg
same,preventative effect,male BALB/c mice [4],very mild preventative effect
same,effect on deficit in novel object recognition,male BALB/c mice [5],not statistically effective
same,radioligand displacement,5-HT2B receptor,88%
same,IC50,5-HT7 receptor [6],1270 nM
Nc1c2c(nc3ccccc13)CCCC2 [Tacrine],effect on scopolamine-induced amnesia (time in platform quadrant),BALB/c mice [7],significant prevention
"CCCCc1oc2ccccc2c1C(=O)c1cc(I)c(OCCN(CC)CC)c(I)c1 [amiodaron, reference compound]",effect on heart rate,Monkeys (Macaca mulatta),no effect on the heart rate
"O=P1(N(CCCl)CCCl)NCCCO1 (stereo not shown) [cyclophosphomide, reference compound]",Cells with multiple aberrations,femur bone marrow cells,6.2%
same,Total altered metaphases (%),femur bone marrow cells,20.8 ± 1.8%
same,"cells with aberration, Double fragment",femur bone marrow cells,0.4%
same,"cells with aberration, Single fragment",femur bone marrow cells,19.8%
same,"cells with aberration, exchanges",femur bone marrow cells,1.0%
same,"cells with aberration, gaps",femur bone marrow cells,0.2%
COc1cc2c(cc1OC)C(=O)C(CC1CCN(Cc3ccccc3)CC1)C2 (stereo not shown) [donepezil],effect on scopolamine-induced amnesia (time in platform quadrant),BALB/c mice [7],not as effective
CC12CC3CC(C)(C1)CC(N)(C3)C2 [memantine],effect on deficit in novel object recognition,male BALB/c mice [1],not statistically effective
same,effect on MK-801-induced amnesia,BALB/c mice [8],not active
same,effect on deficit in novel object recognition,male BALB/c mice [5],not statistically effective
